Screens deposited in PubChem BioAssay by The Scripps Research Institute Molecular Screening Center.
Rows were chosen to be rich in hits. Some 1.8% of all compounds tested hit in one or more screens of this group.
MBD2 inh: inhibitors of MBD2 binding to methylated DNA, primary screen, biochemical, TR-FRET, DNA-binding domain, human. Methyl-CpG-binding domain protein 2 (Homo sapiens), Q9UBB5. MBD2 binding to methylated oligonucleotide. inhibition, % at 4.4 µM. 370,000 compounds, 0.31% hits. AID 686964, 2013; in the data active means inhibition above about 13%
UHRF1 binding: UHRF1 methylated DNA binding inhibitors, primary screen, counter-screen for MBD2 inhibitor project, biochemical, TR-FRET, human UHRF1, single concentration; 370,000 compounds, 0.75% hits; E3 ubiquitin-protein ligase UHRF1 (Homo sapiens), Q96T88; UHRF1 binding to methylated oligo; inhibition, % at 4.4 µM; in the data active means inhibition above about 21%;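 further: UHRF1 SRA domain binding a hemimethylated CpG hairpin DNA probe; 0% = median of test compound wells and 100% = reference inhibitor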
Target sequence (Q96T88 whole entry, looked up, the tested form may be a part): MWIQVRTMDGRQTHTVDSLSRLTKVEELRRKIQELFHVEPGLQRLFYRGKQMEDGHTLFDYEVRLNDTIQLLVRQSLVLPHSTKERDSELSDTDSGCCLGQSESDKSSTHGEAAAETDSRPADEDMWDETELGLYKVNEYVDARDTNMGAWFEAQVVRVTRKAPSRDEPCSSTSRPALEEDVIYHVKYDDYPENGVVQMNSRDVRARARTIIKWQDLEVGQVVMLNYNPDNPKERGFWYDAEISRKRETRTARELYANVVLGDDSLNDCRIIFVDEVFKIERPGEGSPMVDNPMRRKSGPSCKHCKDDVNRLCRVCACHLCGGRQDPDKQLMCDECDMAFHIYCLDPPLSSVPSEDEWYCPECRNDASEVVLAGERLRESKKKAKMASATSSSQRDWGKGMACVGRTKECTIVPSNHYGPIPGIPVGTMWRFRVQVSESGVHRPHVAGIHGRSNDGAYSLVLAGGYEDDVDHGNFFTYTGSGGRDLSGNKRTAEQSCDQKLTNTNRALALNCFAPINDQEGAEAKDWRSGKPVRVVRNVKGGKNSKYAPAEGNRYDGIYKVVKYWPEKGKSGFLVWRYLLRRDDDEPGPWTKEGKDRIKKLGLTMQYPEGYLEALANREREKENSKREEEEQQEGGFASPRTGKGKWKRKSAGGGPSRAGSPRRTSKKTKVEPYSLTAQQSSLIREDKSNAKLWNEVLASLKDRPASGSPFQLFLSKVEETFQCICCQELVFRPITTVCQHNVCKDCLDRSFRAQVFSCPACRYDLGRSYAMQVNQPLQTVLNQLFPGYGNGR
TDP2 absorb: human TDP2 enzyme inhibitors, primary screen, biochemical, epi absorbance, recombinant enzyme | Tyrosyl-DNA phosphodiesterase 2 (Homo sapiens), O95551 | T5PNP hydrolysis, p-nitrophenol absorbance 415 nm | inhibition, % at 12.8 µM | 370,000 compounds, 0.34% hits;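 active means inhibition above the mean of all tested compounds plus 3 SD, set per campaign, cut at about 25% in these data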;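 further: 0% = DMSO with enzyme and 100% = buffer with substrate but no TDP2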
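System – recombinant human TDP2 · Amount – 120 nM TDP2 per well · Buffer or medium – Mg2+-containing Tris-HCl buffer, pH 7.5 · Reagent – T5PNP substrate, 5 mM · Dosing – 12.8 µM single point, 1% DMSO · Incubation – 2 h at 37 °C · Measured by – epi absorbance · Read-out basis – percent inhibition · Benchmarks – high control without enzyme, low control DMSO plus TDP2 · Repeats – singlicate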
LEDGF integ inh: blockers of LEDGF/p75-dependent integrase strand transfer – biochemical, TR-FRET, high throughput, primary screen | HIV-1 integrase (with human LEDGF/p75) | AID 743269, 2014 | inhibition, % at 3.7 µM | TR-FRET IN-LEDGF/p75 DNA integration, Eu/Cy5 | 370,000 compounds, 0.64% hits;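 active means inhibition above the screen-wide mean plus 3 SD, cut at about 13% in these data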;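 further: signal is the Cy5 over europium emission ratio at 671 and 618 nm; 0% = plate median of compound wells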
core dimer inh: inhibitors of HCV core protein dimerization, primary screen, biochemical, TR-FRET, high-throughput | TR-FRET GST/Flag-core106 dimerization, 1536-well | inhibition, % at 5 µM | 300,000 compounds, 0.33% hits | AID 1899, 2009;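 active means inhibition above the mean of all tested compounds plus 3 SD, set per screening campaign, cut at about 45% in these data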
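assay system = GST-tagged and Flag-tagged HCV core protein residues 1-106 | controls = unlabelled core106 and no-GST-core106 wells | incubation = compound-protein-antibody incubation 4 h at 22.5 °C | probe or stimulus = Eu donor and XL665 acceptor anti-tag antibodies | read-out = % inhibition based on acceptor/donor emission ratio | signal = TR-FRET 671 and 617 nm emission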
IN multimer up: HIV-1 IN multimer formation enhancers, counter-screen for LEDGF/p75 integration inhibitor project, biochemical, TR-FRET | shares compounds with LEDGF integ inh | TR-FRET HIV-1 integrase multimerization | activation, % at 7.7 µM | 2,000 compounds, 17% hits | AID 1053131, 2014; in the data active means activation above about 8.9%
TR-FRET interf: TR-FRET optical interference artefacts, confirmation, artefact control for LEDGF/p75-dependent integration inhibitor project, biochemical, HIV-1 IN multimerization | shares compounds with LEDGF integ inh | AID 1053135, 2014 | 2,000 tested, under 10 active | inhibition, % at 7.7 µM | TR-FRET optical interference counterscreen;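 active means inhibition above the mean over all tested compounds plus 3 SD, which no compound reached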;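 further: 0% = integrase with antibodies and DMSO and 100% = antibodies without integrase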
IN-LEDGF confirm: inhibitors of HIV-1 IN-LEDGF/p75 DNA integration, confirmation, biochemical, TR-FRET; shares compounds with LEDGF integ inh; TR-FRET LEDGF/p75-dependent HIV-1 integration; inhibition, % at 3.7 µM; 2,000 compounds, 36% hits; AID 1053136, 2014; in the data active means inhibition above about 14%
An asterisk follows results filed as active; x = no result given.

SMILES	MBD2 inh	UHRF1 binding	TDP2 absorb	LEDGF integ inh	core dimer inh	IN multimer up	TR-FRET interf	IN-LEDGF confirm
OC[C@H]1O[C@@H](c2nc(-c3ccc(CN4CCOCC4)cc3)no2)[C@H](O)[C@@H](O)[C@H]1O	0	0	0	16*	x	-1	4	-1
CCn1c2c(n(C(C)=O)c1=O)C[C@@H](c1ccccc1)[C@@H](C)[C@@H](C(=O)N1CCCC1)C2	-3	-1	5	2	x	x	x	x
COC(=O)c1ccc2nc(-c3cccc(Cl)c3)c(Cc3cccc(F)c3)n2c1	2	19	4	8	x	x	x	x
COC(=O)C1=C(O)/C(=C\c2ccc(CNS(=O)(=O)c3ccccc3)o2)N=C1C	0	5	1	23*	-10	7	-33	18*
CC(C)(C)C(=O)Nc1ccc(/C=C/C(=O)c2ccco2)cc1	-4	-4	16	34*	-3	0	-1	-3
CC(C)[C@@H]1Cc2[nH]n(C)c(=O)c2[C@H](c2ccc(F)cc2)O1	-6	-5	11	87*	x	0	-2	-9
Cc1sc2nc(SCC(=O)c3ccc(O)c(O)c3)n(C)c(=O)c2c1C	12	12	-2	20*	x	26*	-93	46*
CC1CCCN(CCOCCOc2ccc(Br)cc2Cl)C1 (configuration not stated)	-1	-2	18	2	-3	x	x	x
O=C(CCCSc1ccccc1)Nc1nc(-c2ccco2)c(-c2ccco2)s1	4	3	-4	20*	7	3	-13	13
CN(C)S(=O)(=O)c1ccc(C(=O)Nc2cc(=O)n(C)c(=O)n2C)cc1	2	0	-1	44*	-4	1	-3	1
CN(C)c1ccc(-c2csc(C(C)(O)c3ccccc3)n2)cc1 (configuration not stated)	-6	-1	4	2	x	x	x	x
O=[N+]([O-])c1ccc(O)c(C=Nc2cccc3ncccc23)c1	0	-10	-14	20*	6	4	-14	-2
CCn1c(COc2ccccc2)nnc1SCC(=O)Nc1ccc(Oc2ccccc2)cc1	-1	1	1	8	x	x	x	x
CC(C)(C)Cc1c(-c2ccc(Cl)cc2)nc2ccc(Br)cn12	1	11	0	-1	x	x	x	x
O=C1C=CC2=C3c4cc(O)c(O)cc4CC3(O)COC2=C1O (configuration not stated)	35*	56*	4	90*	x	68*	-342	93*
CC1(C)Cc2c(c(-c3ccco3)[nH]c(=O)c2C#N)CS1	-1	15	3	18*	-3	-1	5	23*
Nc1ccc(O)cc1C(=O)OCC(=O)c1ccc(C2CCCCC2)cc1	5	-2	7	15*	11	0	0	0
O=S1(=O)c2ccc(N3CCSCC3)cc2Oc2ccccc2CN1Cc1cn(Cc2ccc(Cl)cc2)nn1	3	0	5	-1	x	x	x	x
O=C1CC(c2ccco2)CC(O)=C1C=Nc1cc(Cl)cc(Cl)c1 (configuration not stated)	8	33*	-4	45*	6	0	2	0
Cn1cccc1C(=O)N1CCN(S(=O)(=O)c2ccc(C(C)(C)C)cc2)CC1	3	-2	-7	0	x	x	x	x
COc1cc(C(=S)N2CCOCC2)cc(OC)c1OC(=O)c1ccc(F)cc1	3	1	-5	-4	-7	x	x	x
CC(C)C[C@H]1COc2cc(NCCO)ccc2S(=O)(=O)N1	0	1	-9	2	x	x	x	x
O=C(CCc1n[nH]c(=O)[nH]c1=O)N/N=C/c1ccco1	4	8	13	15*	17	-1	4	5
O=C1C2CC=CCC2C(=O)N1c1ccc(NCCc2cccc(F)c2)c([N+](=O)[O-])c1 (configuration not stated)	3	3	-1	14*	7	0	-3	-8
NC(=O)CSc1nc2scc(-c3ccco3)c2c(=O)n1-c1ccccc1	1	3	-3	17*	19	-1	3	5
SMILES	MBD2 inh	UHRF1 binding	TDP2 absorb	LEDGF integ inh	core dimer inh	IN multimer up	TR-FRET interf	IN-LEDGF confirm
CCN(CC)C(=O)CC[C@H]1CC[C@]2(CCCN(C(=O)c3ccc4ccccc4n3)C2)O1	-2	1	1	3	x	x	x	x
C=CCn1c(N)c(C(=O)Nc2ccccc2)c2nc3ccccc3nc21	-5	-9	-4	21*	2	2	-7	0
COC(=O)C[C@@H]1CC[C@H]2[C@H](COc3ccc(NC(=O)Nc4cccc(C#N)c4)cc3C(=O)N2C)O1	3	-1	6	0	x	x	x	x
CC1=NN(c2ccccc2)C(=O)C1C(=O)c1ccccc1 (configuration not stated)	-1	-8	9	-3	-10	x	x	x
COC(=O)c1ccc(C(=O)OC)nc1	0	0	-4	0	-8	x	x	x
Cc1ccc(S(=O)(=O)Nc2cc(C(C(=O)OC(C)C)C(=O)C(F)(F)F)c(O)c3ccccc23)c(C)c1 (configuration not stated)	2	-5	10	14*	16	1	-4	-1
CC(C)C[C@H](NC(=O)N1CCn2c1nc1ccccc12)C(=O)NCc1ccccc1	-2	0	-14	1	7	x	x	x
O=C(Cn1cnc([N+](=O)[O-])c1)Nc1ccc(Cl)cc1Cl	1	-1	6	-1	x	x	x	x
